Assay [1] concerns the target T1, Cyclin-dependent kinase 5/CDK5 activator 1 (Homo sapiens, UniProt Q00535+Q15078). The experiment in a line: Inhibition of recombinant full length N-terminal GST tagged human CDK5/p25 expressed in baculovirus infected sf9 cells using histone H1 as substrate at 10 uM measured after 60 mins in presence of ATP by ADP-Glo kinase assay relative to control. (ADP-Glo turns the ADP formed in a reaction into a luminescent signal.)
Target sequence in this assay (Q00535 whole entry): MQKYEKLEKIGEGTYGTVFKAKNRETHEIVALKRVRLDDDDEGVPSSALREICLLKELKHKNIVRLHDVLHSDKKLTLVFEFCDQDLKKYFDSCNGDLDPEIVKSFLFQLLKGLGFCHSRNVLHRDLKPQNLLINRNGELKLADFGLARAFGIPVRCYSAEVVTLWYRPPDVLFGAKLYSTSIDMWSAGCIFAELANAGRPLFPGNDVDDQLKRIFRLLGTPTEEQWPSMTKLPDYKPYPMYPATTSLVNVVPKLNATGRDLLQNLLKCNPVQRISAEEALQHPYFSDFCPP
Target sequence in this assay (Q15078 99-307 partner limits assumed): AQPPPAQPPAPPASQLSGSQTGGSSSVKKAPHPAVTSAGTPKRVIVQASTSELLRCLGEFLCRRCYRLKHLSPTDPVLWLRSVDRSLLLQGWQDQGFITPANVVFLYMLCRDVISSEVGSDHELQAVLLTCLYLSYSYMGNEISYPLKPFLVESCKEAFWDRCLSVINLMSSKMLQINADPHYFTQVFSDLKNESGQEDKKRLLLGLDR

For assay [2], the target named is CDK2/Cyclin A2 (Homo sapiens) (UniProt P24941+P20248). The experiment in a line: Inhibition of recombinant full length N-terminal GST tagged human CDK2/CyclinA expressed in baculovirus infected sf9 cells using histone H1 as substrate at 10 uM measured after 30 mins in presence of ATP by ADP-Glo kinase assay relative to control.
The next assay deals with MV4-11. The experiment in a line: Antiproliferative activity against human MV4-11 cells assessed as growth inhibition measured after 72 hrs by resazurin assay. In kind it is functional. The following applies: MV4-11, 72 h. In a few lines: (§1)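 Leukemia cells exposed to compound for 72 h; viability read by resazurin reduction. GI50 (concentration giving 50% inhibition of proliferation) reported as mean ± SD of three independent experiments.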

Another assay relates to MOLM-13. The experiment in a line: Antiproliferative activity against human MOLM13 cells assessed as growth inhibition measured after 72 hrs by resazurin assay. In kind it is functional. The following applies: MOLM-13, 72 h. In a few lines: as §1
Assay [3] concerns the target Cyclin-dependent kinase 5/CDK5 activator 1 (Homo sapiens, UniProt Q00535). The assay can be described thus: (§2) Inhibition of recombinant full length N-terminal GST tagged human CDK5/p25 expressed in baculovirus infected sf9 cells using histone H1 as substrate measured after 60 mins in presence of ATP by ADP-Glo kinase assay. In kind it is cell-based.
Assay [4] has as its target T1, Cyclin-dependent kinase 5/CDK5 activator 1. Described as §2. In kind it is cell-based. As to conditions: sf9.
The target of the next assay is CDK2/Cyclin A2 (Homo sapiens, UniProt P24941). The experiment in a line: Inhibition of recombinant full length N-terminal GST tagged human CDK2/CyclinA expressed in baculovirus infected sf9 cells using histone H1 as substrate measured after 30 mins in presence of ATP by ADP-Glo kinase assay. The method in brief: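 CDK2/cyclin A kinase inhibition; Ki values from the average of at least two experiments.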

Assay [5] concerns the target Cyclin-dependent kinase 2/cyclin E1 (Homo sapiens, UniProt P24941). The assay can be described thus: Inhibition of CDK2/Cyclin E (unknown origin) incubated for 30 to 120 mins in presence of ATP by ADP-Glo kinase assay. In kind it is protein-complex assay.
The target of a further assay is CDK9/cyclin T1 (Homo sapiens, UniProt P50750). The experiment in a line: Inhibition of human recombinant full length N-terminal GST His6 fused CDK9 (M1 to F372 residues/ N-terminal His6 tagged Cyclin T1 (M1 to K726 residues) expressed in sf9 cells using RBER-IRStide as substrate incubated for 90 mins in presence of ATP by ADP-Glo kinase assay.
Assay [6] has as its target Cyclin-dependent kinase 1/cyclin B1 (Homo sapiens, UniProt P06493). The experiment in a line: Inhibition of CDK1/CyclinB1 (unknown origin) using histone H1 (GGGPATPKKAKKL) as substrate incubated for 80 mins in presence of ATP by ADP-Glo kinase assay. The format is protein-complex assay.
Another assay addresses CDK6/cyclin D3 (Homo sapiens, UniProt Q00534). The experiment in a line: Inhibition of human recombinant N-terminal GST-tagged CDK6 (M1-A326 residues) and His6 tagged Cyclin D3 (M1-L292 residues) expressed in sf9 cells using histone H1 (GGGPATPKKAKKL) as substrate incubated for 60 mins in presence of ATP by ADP-Glo kinase assay.
The target of assay [7] is Cyclin-dependent kinase 4/cyclin D1 (Homo sapiens, UniProt P11802). The assay can be described thus: Inhibition of human recombinant N-terminal GST-tagged CDK4 (S4-E303 residues)/Cyclin D1 (Q4-I295 residues) expressed in sf9 cells using RB-CTF as substrate incubated for 90 mins in presence of ATP by ADP-Glo kinase assay.
A further assay concerns the target CDK7/Cyclin H/MNAT1 (Homo sapiens, UniProt P50613). The assay can be described thus: Inhibition of CDK7/cyclinH/MAT1 (unknown origin) using RBER-IRStide as substrate incubated for 120 mins in presence of ATP by ADP-Glo kinase assay. In kind it is protein-complex assay.

The source made the active and inactive calls. No cut-off for these calls is given here. A value given as a limit tells only on which side of the number the result lay.

CDK7/Cyclin H/MNAT1, sequence (P51946 whole entry): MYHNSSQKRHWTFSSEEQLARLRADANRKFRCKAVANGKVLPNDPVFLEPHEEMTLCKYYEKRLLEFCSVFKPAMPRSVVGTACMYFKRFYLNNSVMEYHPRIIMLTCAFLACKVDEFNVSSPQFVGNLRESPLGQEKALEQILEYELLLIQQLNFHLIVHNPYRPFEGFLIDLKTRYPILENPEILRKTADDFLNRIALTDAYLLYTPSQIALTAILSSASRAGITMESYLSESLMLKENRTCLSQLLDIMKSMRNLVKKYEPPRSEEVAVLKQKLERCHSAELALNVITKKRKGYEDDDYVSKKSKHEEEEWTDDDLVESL
CDK7/Cyclin H/MNAT1, sequence (P50613 whole entry): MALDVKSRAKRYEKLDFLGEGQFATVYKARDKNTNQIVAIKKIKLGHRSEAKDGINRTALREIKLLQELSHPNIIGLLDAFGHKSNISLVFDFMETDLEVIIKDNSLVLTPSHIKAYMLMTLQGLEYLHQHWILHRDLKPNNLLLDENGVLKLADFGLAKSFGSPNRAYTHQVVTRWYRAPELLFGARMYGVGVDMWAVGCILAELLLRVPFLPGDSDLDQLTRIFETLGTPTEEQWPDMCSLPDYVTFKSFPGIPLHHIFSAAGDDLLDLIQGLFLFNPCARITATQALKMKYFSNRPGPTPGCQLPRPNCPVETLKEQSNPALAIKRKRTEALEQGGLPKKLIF
CDK7/Cyclin H/MNAT1, sequence (P51948 whole entry, further chain): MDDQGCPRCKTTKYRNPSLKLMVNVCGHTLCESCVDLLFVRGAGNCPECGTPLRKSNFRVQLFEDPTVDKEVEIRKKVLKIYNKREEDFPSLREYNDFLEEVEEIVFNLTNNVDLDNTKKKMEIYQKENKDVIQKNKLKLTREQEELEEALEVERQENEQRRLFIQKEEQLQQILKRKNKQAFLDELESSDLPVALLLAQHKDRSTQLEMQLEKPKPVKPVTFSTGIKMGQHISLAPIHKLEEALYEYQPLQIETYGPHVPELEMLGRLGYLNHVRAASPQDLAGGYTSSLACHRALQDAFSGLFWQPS
CDK6/cyclin D3, sequence (P30281 whole entry, the tested form may be a part): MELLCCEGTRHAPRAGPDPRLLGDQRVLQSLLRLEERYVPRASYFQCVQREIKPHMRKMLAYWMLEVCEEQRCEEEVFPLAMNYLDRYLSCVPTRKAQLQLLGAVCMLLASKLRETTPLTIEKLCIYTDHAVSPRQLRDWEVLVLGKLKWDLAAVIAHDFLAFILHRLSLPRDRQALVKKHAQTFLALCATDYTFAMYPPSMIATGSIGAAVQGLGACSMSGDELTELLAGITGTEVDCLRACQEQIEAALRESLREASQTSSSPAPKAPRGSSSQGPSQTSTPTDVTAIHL
CDK6/cyclin D3, sequence (Q00534 whole entry, the tested form may be a part): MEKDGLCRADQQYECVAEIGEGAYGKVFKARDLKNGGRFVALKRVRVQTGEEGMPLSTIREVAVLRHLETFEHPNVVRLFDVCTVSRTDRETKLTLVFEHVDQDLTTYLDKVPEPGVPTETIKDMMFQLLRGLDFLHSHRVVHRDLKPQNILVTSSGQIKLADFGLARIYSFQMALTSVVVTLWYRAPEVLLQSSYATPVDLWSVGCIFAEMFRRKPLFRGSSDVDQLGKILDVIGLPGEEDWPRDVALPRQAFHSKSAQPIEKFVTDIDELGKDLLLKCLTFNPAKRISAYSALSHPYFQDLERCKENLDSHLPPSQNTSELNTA
CDK9/cyclin T1, sequence (O60563 whole entry, the tested form may be a part): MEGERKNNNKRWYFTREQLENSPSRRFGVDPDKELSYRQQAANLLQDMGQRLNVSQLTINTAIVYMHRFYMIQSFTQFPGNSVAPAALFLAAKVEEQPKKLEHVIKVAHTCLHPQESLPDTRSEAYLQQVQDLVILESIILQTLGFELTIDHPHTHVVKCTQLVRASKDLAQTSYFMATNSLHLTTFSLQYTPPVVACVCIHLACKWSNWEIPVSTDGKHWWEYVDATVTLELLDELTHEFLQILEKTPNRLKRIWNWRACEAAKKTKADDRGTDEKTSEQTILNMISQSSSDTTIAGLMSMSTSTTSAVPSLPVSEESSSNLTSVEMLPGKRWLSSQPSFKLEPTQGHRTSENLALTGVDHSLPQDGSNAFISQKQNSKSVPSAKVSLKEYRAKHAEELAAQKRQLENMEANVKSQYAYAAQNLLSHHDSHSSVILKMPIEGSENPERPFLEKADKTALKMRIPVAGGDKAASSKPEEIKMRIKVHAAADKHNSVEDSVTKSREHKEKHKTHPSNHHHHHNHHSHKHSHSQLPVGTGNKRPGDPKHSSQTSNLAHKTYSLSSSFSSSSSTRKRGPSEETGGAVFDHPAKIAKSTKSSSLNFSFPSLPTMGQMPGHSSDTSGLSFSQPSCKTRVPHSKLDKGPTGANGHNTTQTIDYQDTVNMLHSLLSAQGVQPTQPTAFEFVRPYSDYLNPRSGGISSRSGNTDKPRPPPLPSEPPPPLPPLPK
CDK9/cyclin T1, sequence (P50750 whole entry, the tested form may be a part): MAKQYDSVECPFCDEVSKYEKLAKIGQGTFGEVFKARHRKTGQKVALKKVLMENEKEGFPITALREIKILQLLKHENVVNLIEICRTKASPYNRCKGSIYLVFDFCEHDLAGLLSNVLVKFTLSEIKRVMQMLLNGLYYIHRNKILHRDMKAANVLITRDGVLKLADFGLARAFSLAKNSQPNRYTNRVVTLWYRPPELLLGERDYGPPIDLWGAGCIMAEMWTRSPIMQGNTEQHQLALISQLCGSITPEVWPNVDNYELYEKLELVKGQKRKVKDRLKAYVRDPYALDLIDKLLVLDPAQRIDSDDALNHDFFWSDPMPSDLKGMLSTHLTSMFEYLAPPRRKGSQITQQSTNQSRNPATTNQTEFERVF
Cyclin-dependent kinase 1/cyclin B1, sequence (P06493 whole entry, the tested form may be a part): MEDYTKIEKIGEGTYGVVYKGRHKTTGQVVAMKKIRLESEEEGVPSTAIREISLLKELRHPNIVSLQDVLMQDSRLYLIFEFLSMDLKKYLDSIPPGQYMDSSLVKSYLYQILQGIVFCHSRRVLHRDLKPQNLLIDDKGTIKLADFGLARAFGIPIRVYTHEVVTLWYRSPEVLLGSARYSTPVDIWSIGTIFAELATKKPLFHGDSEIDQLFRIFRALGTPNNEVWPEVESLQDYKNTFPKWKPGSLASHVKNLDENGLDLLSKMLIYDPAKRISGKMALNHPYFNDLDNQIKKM
Cyclin-dependent kinase 1/cyclin B1, sequence (P14635 whole entry, further chain, the tested form may be a part): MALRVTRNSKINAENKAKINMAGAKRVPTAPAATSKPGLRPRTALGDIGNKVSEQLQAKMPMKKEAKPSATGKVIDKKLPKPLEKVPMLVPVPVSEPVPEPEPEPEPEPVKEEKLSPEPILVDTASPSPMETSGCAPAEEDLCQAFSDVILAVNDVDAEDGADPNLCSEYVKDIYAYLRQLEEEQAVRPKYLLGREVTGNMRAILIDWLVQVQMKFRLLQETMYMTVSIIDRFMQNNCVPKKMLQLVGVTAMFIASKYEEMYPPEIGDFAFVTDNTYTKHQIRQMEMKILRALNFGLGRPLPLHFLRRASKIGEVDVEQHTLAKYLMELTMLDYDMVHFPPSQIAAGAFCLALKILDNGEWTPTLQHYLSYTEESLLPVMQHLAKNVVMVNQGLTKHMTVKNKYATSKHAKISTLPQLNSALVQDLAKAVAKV
Cyclin-dependent kinase 4/cyclin D1, sequence (P11802 whole entry, the tested form may be a part): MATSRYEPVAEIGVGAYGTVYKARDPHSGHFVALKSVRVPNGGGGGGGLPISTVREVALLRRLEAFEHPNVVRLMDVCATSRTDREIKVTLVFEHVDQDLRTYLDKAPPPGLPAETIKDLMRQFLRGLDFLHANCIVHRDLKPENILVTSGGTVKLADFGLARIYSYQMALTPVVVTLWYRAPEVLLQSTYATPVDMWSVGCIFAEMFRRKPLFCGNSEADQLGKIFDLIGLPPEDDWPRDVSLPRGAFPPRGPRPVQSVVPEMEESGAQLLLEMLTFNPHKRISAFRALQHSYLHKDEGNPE
Cyclin-dependent kinase 4/cyclin D1, sequence (P24385 whole entry, further chain, the tested form may be a part): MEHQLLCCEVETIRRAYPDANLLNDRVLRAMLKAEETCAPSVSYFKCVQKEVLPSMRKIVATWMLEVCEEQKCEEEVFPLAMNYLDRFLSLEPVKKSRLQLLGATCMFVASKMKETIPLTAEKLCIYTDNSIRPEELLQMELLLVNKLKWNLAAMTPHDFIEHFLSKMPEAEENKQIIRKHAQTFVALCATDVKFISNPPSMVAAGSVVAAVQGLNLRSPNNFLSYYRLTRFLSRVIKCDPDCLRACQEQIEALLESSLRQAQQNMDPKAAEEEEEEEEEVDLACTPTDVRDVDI

For orientation: inhibition means the change of the read-out against control, counted positive when it falls. Regarding `FC(F)(F)c1ccccc1Nc1ncc2c(n1)CCCC2`, the inhibition in [1] is 10%; in assay [2], 8%.

As to `COc1ccccc1Nc1ncc2c(n1)CCCC2`, the inhibition in assay [1] was found to be 22%; in [2], 2%.

As a reminder, the GI50 is the concentration at which growth is held to half of that of the control. As a reminder, the Ki is the dissociation constant of the complex between target and ligand, obtained from inhibition or displacement. Regarding `O=C(Nc1cccc(CN2CCCC2)c1)c1n[nH]c2ccccc12`, the GI50 with MV4-11 worked out at 8.62 µM; in the assay with MOLM-13, 3.83 µM. Also, the Ki in [3] worked out at 2.03 µM.

For `FC(F)(F)c1cccc(Nc2ncc3c(n2)CCCC3)c1`, the inhibition was determined as 5% in [1] and 7% in assay [2].

`COc1ccc(Nc2ncc3c(n2)CCCC3)c(OC)c1F`: the inhibition in assay [1] is 21%; in [2], 7%.

On to `FC(F)(F)c1ccc(Nc2ncc3c(n2)CCCC3)cc1`, for which the inhibition in assay [1] worked out at 6%; in assay [2], 7%.

Take `CC1(C)CC(=O)c2cnc(NC(=O)c3ccc(F)cc3)nc2C1`: the Ki entry in assay [4] is “Not Active”.

`FC(F)(F)Oc1ccccc1Nc1ncc2c(n1)CCCC2`: in [1], the inhibition was 9%. The inhibition entry in [2] was “inactive”.

On to `COc1cc(Cl)ccc1Nc1ncc2c(n1)CCCC2`, for which, in assay [1], the inhibition came to 45%. Moreover, in assay [2], the inhibition result is “inactive”.

Turning to `COc1ccc(Nc2ncc3c(n2)CCCC3)cc1`, the values for the inhibition in [1] and in assay [2] were 1% and 3%, respectively.

In the case of `CCOc1ccccc1Nc1ncc2c(n1)CCCC2`, the inhibition in assay [1] was found to be 4%; in assay [2], 2%.

With `Cc1ccccc1Nc1ncc2c(n1)CCCC2`, the Ki is 4.12 µM on CDK2/Cyclin A2; more than 5 µM in assay [5]; more than 5 µM on CDK9/cyclin T1; more than 5 µM in assay [6]; more than 5 µM on CDK6/cyclin D3; 0.99 µM in [3]. Moreover, the Ki (in assay [7]; on CDK7/Cyclin H/MNAT1) was more than 5 µM each time. For the same compound, in the assay with MV4-11, the GI50 is more than 10 µM. In addition, the inhibition in assay [1] stood at 82%; in [2], 54%.

Broadly, the IC50 is the midpoint of a concentration-inhibition curve. Take `c1ccc(Nc2ncc3c(n2)CCCC3)cc1`: the GI50 in the assay with MV4-11 stood at 9.83 µM; in the assay with MOLM-13, 5.63 µM. The IC50 in assay [3] worked out at 1.76 µM. The Ki in [3] was 0.88 µM.

As for `COc1cccc(Nc2ncc3c(n2)CCCC3)c1`, the Ki at CDK2/Cyclin A2 was 1.11 µM; in assay [5], more than 5 µM; at CDK9/cyclin T1 it was more than 5 µM; in assay [6] it was more than 5 µM; on CDK6/cyclin D3, more than 5 µM; in assay [3] it was 1.01 µM. Besides, the Ki (in assay [7]; at CDK7/Cyclin H/MNAT1) was more than 5 µM each time. In addition, the GI50 with MV4-11 is 2.28 µM. The inhibition worked out at 85% in assay [1] and 93% in assay [2].

For the compound `O=[N+]([O-])c1cccc(Nc2ncc3c(n2)CCCC3)c1`, the Ki at CDK2/Cyclin A2 was 1.1 µM; in assay [5] it was more than 5 µM; on CDK9/cyclin T1, more than 5 µM; in assay [6], more than 5 µM; on CDK6/cyclin D3 it was more than 5 µM; in assay [3], 1.26 µM. Also, the Ki (in [7]; at CDK7/Cyclin H/MNAT1) was more than 5 µM in each case. In the assay on MV4-11, the GI50 was determined as 3.5 µM. The inhibition was found to be 83% in [1] and 87% in assay [2].

On to `Cc1c(Nc2ncc3c(n2)CCCC3)cccc1NS(C)(=O)=O`, for which, in assay [1], the inhibition worked out at 63%.

Consider `CCc1cccc(Nc2ncc3c(n2)CCCC3)c1`, for which the Ki at CDK2/Cyclin A2 was more than 5 µM; in [5] it was more than 5 µM; at CDK9/cyclin T1, more than 5 µM; in assay [6], more than 5 µM; at CDK6/cyclin D3 it was more than 5 µM; in [3], 1.23 µM. Also, the Ki (in assay [7]; on CDK7/Cyclin H/MNAT1) was more than 5 µM throughout. The GI50 in the assay on MV4-11 was 2.6 µM. Further, the inhibition was 78% in assay [1] and 39% in assay [2].

As to `Cc1ccc(Nc2ncc3c(n2)CCCC3)cc1`, the Ki on CDK2/Cyclin A2 was 4.54 µM; in assay [5], more than 5 µM; on CDK9/cyclin T1 it was more than 5 µM; in assay [6], more than 5 µM; on CDK6/cyclin D3 it was more than 5 µM; in assay [3] it was 1.44 µM. In addition, the inhibitory constant (Ki) (in assay [7]; at CDK7/Cyclin H/MNAT1) was more than 5 µM each time. The GI50 in the assay with MV4-11 worked out at 6 µM. Moreover, the inhibition in assay [1] is 77%; in assay [2], 58%.

For the compound `COc1ccc(Nc2ncc3c(n2)CCC3)cc1`, the GI50 is 0.84 µM in the assay with MV4-11 and 1.1 µM in the assay with MOLM-13. The Ki in assay [3] turned out to be 1.72 µM.

The values above are taken from ChEMBL document CHEMBL4396883, “Discovery of CDK5 Inhibitors through Structure-Guided Approach” (ACS Med Chem Lett, 2019).
